Assay results published in ChEMBL document CHEMBL3232904, “Discovery of novel quinoline carboxylic acid series as DGAT1 inhibitors” (Bioorg Med Chem Lett, 2014).

Columns and labels:
[1] = molecular target: T1, Diacylglycerol O-acyltransferase 1 (Mus musculus, UniProt Q9Z2A7); assay: Inhibition of mouse DGAT1
T1 sequence (Q9Z2A7 whole entry): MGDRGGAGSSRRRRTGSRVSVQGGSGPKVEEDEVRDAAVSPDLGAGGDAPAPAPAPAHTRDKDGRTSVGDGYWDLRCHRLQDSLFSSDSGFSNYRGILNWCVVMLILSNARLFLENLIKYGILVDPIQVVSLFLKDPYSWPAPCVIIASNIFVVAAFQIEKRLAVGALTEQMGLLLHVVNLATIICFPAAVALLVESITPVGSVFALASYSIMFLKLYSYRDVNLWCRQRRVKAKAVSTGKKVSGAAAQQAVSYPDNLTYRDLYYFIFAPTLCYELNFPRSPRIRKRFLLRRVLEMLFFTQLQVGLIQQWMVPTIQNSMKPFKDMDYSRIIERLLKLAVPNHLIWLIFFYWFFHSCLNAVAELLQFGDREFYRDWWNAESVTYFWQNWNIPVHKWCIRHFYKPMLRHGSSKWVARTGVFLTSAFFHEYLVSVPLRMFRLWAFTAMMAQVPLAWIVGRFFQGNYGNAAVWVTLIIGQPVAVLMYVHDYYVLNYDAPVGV
Summary of the method: (§1)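 IC50 values are the average of at least two independent determinations.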

Mus musculus [2] = assay: Reduction of postprandial plasma triglyceride level in C57BL/6J mouse at 3 mg/kg, po administered 15 mins prior to corn oil bolus challenge measured after 2 hrs relative to vehicle-treated control; type: functional; parameters: scale not given: the % may be the effect or the level left
Summary of the method: (§2)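 Vehicle is 20% hydroxypropyl-β-cyclodextrin; compound or vehicle is given 15 min before time 0. Mice receive a 0.25 mL corn oil bolus at time 0. Terminal blood is taken by heart puncture at 120 min. Plasma TG is measured by an enzymatic colorimetric kit with absorbance read at 600 nm. Values are the mean ± SEM from eight studies, as % reduction versus vehicle.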

Mus musculus [3] = assay: Reduction of plasma triglyceride level in C57BL/6J mouse at 3 mg/kg, po administered 15 mins prior to corn oil bolus challenge measured after 12 hrs relative to vehicle-treated control; type: functional; parameters: scale not given: the % may be the effect or the level left
Mus musculus [4] = assay: Reduction of postprandial plasma triglyceride level in C57BL/6J mouse at 1 mg/kg, po administered 15 mins prior to corn oil bolus challenge measured after 2 hrs relative to vehicle-treated control; type: functional; parameters: scale not given: the % may be the effect or the level left; summary of the method: as §2
[5] = molecular target: T2, Sterol O-acyltransferase 2 (Homo sapiens, UniProt O75908); assay: Inhibition of human ACAT2; summary of the method: as §1
T2 sequence (O75908 whole entry): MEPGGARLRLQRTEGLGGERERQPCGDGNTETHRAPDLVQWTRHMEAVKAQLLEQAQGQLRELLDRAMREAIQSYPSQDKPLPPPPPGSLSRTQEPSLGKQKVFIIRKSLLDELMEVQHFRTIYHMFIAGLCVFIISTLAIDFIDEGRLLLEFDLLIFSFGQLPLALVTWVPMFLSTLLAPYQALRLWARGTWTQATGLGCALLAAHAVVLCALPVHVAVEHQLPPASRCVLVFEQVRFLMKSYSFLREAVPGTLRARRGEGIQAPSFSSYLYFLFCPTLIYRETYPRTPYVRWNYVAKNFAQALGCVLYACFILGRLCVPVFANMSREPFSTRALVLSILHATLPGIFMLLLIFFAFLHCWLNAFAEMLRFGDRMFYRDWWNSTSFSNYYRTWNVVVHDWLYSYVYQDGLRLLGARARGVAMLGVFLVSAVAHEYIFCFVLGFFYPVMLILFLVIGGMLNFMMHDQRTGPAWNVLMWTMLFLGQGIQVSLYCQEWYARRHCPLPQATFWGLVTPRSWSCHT

[6] = AUC in rat at 10 mg/kg, po; type: ADME, organism-based; parameters: dose 10 mg/kg, route oral; details: plasma
[7] = molecular target: T3, PXR (nuclear receptor subfamily 1 group I member 2) (Homo sapiens, UniProt O75469); assay: Activation of PXR (unknown origin) at 10 uM; type: ADME; details: read-out: FC
T3 sequence (O75469 whole entry): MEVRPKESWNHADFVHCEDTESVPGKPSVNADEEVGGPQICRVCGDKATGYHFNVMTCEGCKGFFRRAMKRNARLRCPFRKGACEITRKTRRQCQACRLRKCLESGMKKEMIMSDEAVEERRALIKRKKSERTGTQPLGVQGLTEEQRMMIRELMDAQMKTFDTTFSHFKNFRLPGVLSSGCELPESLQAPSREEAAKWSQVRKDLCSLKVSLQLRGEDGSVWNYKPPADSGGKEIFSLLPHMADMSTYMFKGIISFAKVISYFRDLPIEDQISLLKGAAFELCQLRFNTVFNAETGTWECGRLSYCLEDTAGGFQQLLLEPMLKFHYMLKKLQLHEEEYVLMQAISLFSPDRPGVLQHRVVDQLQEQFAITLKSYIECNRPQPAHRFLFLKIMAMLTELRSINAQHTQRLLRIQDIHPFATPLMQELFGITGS

Cytochrome P450 1A1 = molecular target: T4, Cytochrome P450 1A1 (Homo sapiens, UniProt P04798); assay: Induction of CYP1A1 (unknown origin); type: ADME
T4 sequence (P04798 whole entry): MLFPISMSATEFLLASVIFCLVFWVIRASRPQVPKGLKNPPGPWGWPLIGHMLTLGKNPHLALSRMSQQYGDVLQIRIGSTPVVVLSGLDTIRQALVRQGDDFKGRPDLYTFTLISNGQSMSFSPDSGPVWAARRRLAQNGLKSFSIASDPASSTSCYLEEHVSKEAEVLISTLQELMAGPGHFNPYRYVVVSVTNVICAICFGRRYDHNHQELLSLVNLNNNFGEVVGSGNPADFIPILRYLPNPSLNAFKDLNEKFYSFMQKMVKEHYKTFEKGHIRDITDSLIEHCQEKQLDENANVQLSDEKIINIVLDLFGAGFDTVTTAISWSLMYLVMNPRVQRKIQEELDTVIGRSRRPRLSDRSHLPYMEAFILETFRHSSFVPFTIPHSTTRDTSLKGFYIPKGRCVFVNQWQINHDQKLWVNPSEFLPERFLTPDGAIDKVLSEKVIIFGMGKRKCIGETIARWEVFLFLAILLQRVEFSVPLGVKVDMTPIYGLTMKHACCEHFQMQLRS

Structure (SMILES): Cc1cc(C(=O)Nc2ccccc2)c2ccc(-c3ccc([C@H]4CC[C@H](CC(=O)O)CC4)cc3)cc2n1
- IC50 [1]: 10 nM
- Activity (Mus musculus [2]): -100%
- Activity (Mus musculus [3]): -79%
- Activity (Mus musculus [4]): -94%
- IC50 [5]: 1100 nM
- AUC [6]: 79 µM·h
- fold induction at 10 µM [7]: 1.4
- Activity (Cytochrome P450 1A1): Active
